Results from different studies.
Protocols differ between the studies behind these lines.
Target: Ephrin type-B receptor 4 (EPHB4, Homo sapiens, UniProt P54760)
One construct used (P54760 16-987): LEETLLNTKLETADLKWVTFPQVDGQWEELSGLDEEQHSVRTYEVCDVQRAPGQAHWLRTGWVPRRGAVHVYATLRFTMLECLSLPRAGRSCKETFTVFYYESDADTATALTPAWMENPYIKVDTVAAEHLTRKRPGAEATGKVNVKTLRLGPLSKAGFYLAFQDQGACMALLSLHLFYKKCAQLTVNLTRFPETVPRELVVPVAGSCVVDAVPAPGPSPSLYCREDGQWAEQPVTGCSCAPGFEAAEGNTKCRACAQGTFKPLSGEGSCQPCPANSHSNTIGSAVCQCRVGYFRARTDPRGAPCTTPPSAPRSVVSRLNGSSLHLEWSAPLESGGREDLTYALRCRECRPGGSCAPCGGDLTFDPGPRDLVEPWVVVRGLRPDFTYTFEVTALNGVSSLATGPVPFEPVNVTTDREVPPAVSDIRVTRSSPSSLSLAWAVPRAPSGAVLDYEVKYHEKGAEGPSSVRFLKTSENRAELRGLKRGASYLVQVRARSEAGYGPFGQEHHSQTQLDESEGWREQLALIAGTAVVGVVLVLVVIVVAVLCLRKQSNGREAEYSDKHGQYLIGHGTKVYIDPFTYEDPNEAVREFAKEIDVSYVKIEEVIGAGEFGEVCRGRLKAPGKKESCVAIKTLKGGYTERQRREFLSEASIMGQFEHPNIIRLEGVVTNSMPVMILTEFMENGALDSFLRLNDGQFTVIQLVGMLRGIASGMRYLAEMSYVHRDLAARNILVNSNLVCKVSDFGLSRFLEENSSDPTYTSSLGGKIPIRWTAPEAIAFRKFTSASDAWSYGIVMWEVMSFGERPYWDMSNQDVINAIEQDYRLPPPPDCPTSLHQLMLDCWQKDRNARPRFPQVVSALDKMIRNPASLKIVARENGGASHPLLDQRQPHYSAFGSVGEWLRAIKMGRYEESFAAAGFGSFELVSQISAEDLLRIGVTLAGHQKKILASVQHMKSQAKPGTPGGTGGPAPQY

Compound	test	setting	measurement	value
Cc1nn(C)cc1-c1nc2c(N3CCN(Cc4ccc(Cl)cc4)CC3)c(Cl)cnc2[nH]1	binding, competition with immobilised ligand	1 µM	remaining binding	100%
COc1ncccc1-c1cnn2ccc(N3CCN(C(=O)OC(C)C)CC3)nc12	binding, competition with immobilised ligand	1 µM	remaining binding	100%
COc1cc(Nc2ncc(F)c(Nc3ccc4c(n3)NC(=O)C(C)(C)O4)n2)cc(OC)c1OC	binding, competition with immobilised ligand	10 µM	inhibition	50%
N#CC1(c2ccccn2)CCN(Cc2cc(C(=O)O)c(=O)n3ccccc23)CC1	cell-free assay, competition with immobilised ligand	1 µM	remaining binding	83%
C#Cc1n[nH]c2c(-c3cn([C@@H](C)c4ccccc4)c(=O)[nH]c3=O)cc(F)cc12	enzyme activity, inhibitor	0.1 µM	inhibition	1.4%
Cn1cc(-c2cc(F)cc(N3CCn4c(cc5c4CCCC5)C3=O)c2CO)cc(Nc2ccc(N3CCN(C4COC4)CC3)cn2)c1=O	enzyme activity, inhibitor	0.1 µM	inhibition	8%
Cn1cncc1[C@](O)(COc1ccc(C#N)cc1-c1ccc(OC(F)(F)F)cc1)c1ccc(C#N)cc1	cell-free assay, competition with immobilised ligand	1 µM	remaining binding	98%
Cn1cc(-c2cccc(N3CCc4c(sc5c4CC(C)(C)C5)C3=O)c2CO)cc(Nc2ccncn2)c1=O	enzyme activity, inhibitor	1 µM	inhibition	0%
C#Cc1n[nH]c2c(-c3cn([C@@H](C)c4ccccn4)c(=O)[nH]c3=O)cc(F)cc12	enzyme activity, inhibitor	0.1 µM	inhibition	5.5%
O=c1[nH]c2ccccc2n1C1CCN(Cc2ccc(-c3[nH]c4cc5ncnc5cc4nc3-c3ccccc3)cc2)CC1	cell-free assay	0.5 µM	remaining signal	96.4%
